Assay results reported in ChEMBL document CHEMBL1177807, “Structure-based optimization of potent PDK1 inhibitors” (Bioorg Med Chem Lett, 2010).
Calls of active or inactive are those of the source. The rule behind the calls is not given here.

What was measured:
[1] = molecular target: Cyclin-dependent kinase 2 (Homo sapiens, UniProt P24941); test: Inhibition of CDK2
MCF7 = test: Cytotoxicity against human MCF7 cells after 72 hrs by Cell titer-glo assay; assay type: functional
Summary of the method: (§1)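 A2780 cells were grown in RPMI-1640 and MCF7 cells in MEM, each with heat-inactivated 10% fetal calf serum. Cells were seeded at 2500–5000 cells/well, treated with compound after 24 h, and incubated 72 h at 37 °C under 5% CO₂. Lysed-well ATP content, read by thermostable firefly luciferase, measured viable cells. IC₅₀ came from percent growth versus untreated control.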

[2] = molecular target: T1, 3-phosphoinositide-dependent protein kinase 1 (Homo sapiens, UniProt O15530); test: (§2) Inhibition of PDK1
T1 sequence (O15530 whole entry): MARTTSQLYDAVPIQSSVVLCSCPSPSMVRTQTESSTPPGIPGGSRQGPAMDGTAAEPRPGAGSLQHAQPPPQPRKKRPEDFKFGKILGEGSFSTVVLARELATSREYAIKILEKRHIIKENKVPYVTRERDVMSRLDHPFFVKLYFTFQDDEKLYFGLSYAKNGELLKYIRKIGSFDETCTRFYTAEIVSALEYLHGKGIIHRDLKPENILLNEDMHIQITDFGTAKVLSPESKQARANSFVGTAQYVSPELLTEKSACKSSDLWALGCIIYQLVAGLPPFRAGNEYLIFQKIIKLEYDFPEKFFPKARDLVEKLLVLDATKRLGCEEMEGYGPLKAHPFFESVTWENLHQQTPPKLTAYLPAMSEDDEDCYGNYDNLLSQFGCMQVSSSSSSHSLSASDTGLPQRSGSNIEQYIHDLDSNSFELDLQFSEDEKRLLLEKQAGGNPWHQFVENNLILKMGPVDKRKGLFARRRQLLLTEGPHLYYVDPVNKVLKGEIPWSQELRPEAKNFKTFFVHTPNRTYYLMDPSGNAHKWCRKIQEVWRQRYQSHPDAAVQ

A2780 = test: Cytotoxicity against human A2780 cells after 72 hrs by Cell titer-glo assay; assay type: functional; summary of the method: as §1
[3] = molecular target: T2, Aurora kinase A (Homo sapiens) (UniProt O14965); test: Inhibition of aurora A at 40 nM
T2 sequence (whole entry): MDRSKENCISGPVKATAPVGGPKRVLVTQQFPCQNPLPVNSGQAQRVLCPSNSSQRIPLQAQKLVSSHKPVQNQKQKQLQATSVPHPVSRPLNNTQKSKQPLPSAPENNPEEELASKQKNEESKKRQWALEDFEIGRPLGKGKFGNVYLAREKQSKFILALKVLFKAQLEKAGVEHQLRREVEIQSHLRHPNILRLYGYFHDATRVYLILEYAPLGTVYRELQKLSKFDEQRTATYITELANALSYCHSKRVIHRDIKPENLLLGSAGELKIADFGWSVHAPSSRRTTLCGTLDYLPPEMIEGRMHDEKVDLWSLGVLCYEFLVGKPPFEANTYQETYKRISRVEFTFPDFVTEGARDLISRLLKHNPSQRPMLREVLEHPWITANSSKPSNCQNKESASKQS

[4] = molecular target: Aurora kinase B (Homo sapiens) (UniProt Q96GD4); test: Inhibition of aurora B at 100 nM
[5] = molecular target: T3, 3-phosphoinositide-dependent protein kinase 1 (Homo sapiens) (UniProt O15530); test: as §2
T3 sequence (whole entry): T1 sequence (O15530 whole entry)

Chain of Aurora kinase B (Homo sapiens) (Q96GD4 whole entry): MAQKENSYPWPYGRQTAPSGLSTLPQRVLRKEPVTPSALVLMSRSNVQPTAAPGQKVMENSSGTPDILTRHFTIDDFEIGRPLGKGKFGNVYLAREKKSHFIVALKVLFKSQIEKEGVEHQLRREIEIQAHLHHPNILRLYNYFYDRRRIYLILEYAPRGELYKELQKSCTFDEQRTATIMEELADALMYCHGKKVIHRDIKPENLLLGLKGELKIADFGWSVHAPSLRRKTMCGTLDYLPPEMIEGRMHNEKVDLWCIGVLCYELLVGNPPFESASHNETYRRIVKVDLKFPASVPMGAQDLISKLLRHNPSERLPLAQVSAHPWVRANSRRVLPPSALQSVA

IC50 [1] [nM]	IC50 [2] [nM]	inhibition [3]	inhibition [4]	IC50 [5] [nM]	SMILES	Activity (MCF7) [µM]	Activity (A2780) [µM]
10	2740	–	–	–	NC(=O)Cn1nc(C(N)=O)c2c1-c1nc(Nc3ccccc3)ncc1CC2	6	2.71
500	85	Active	Active	–	Cc1cc(CNC(=O)c2nn(CCCN)c3c2CCc2cnc(Nc4cccc(CC(=O)N(C)C)c4)nc2-3)ccn1 [NERVIANO]	>10	5.9
1	36	–	–	–	NCCCn1nc(C(N)=O)c2c1-c1nc(Nc3ccccc3)ncc1CC2	0.14	0.12
319	–	–	–	713	Cc1cc(CNC(=O)c2nn(C)c3c2CCc2cnc(Nc4ccc(N5CCN(C)CC5)cc4)nc2-3)ccn1	4.91	0.17
12	–	–	–	–	NC(=O)c1nn(CC2CCNCC2)c2c1CCc1cnc(Nc3ccccc3)nc1-2	1.36	0.51
